Results as given in PMC5814546 (Clinical Pharmacokinetics, 2017).
Entries after “also recorded” stand apart in the source; their conditions may differ. Where two headings read alike, the source gives them in different places. Blank lines part the entries; values can stand above or below the molecule they belong to.

Experiments:
[1] = Urine drug recovery, renal clearance and estimate of oral bioavailability; type: in vivo, human; conditions: Cohort D, 24-h urine; for CL renal: both, human, urine and plasma, oral, 265 mg, CLr, mean ± SD
Summary of the method: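 Cohort D: 265 mg immediate-release tablet in the fed state (meal 30 min pre-dose), once on day 1, twice daily days 2–6, once on day 7. Urine was collected over 24 h on days 1 and 7 and assayed by LC-MS (LLOQ 30 ng/mL ALZ-801, 100 ng/mL tramiprosate). Renal clearance was calculated as Ae divided by plasma AUC24.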

[2] = Drug substance properties; type: physicochemical
[3] = Phase I multiple ascending dose study of ALZ-801 capsule and tablet; type: in vivo, human; conditions: plasma; for Tmax / half-life / AUC / Cmax: both, human, oral; for half-life: t ½; for Cmax: C max; for lower C max for 265 mg tablet than 256.5 mg capsule: fed state
[4] = Summary of clinical safety and tolerability in phase I SAD and MAD studies; type: in vivo, human
Summary of the method: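 Healthy volunteers received oral ALZ-801 as capsule or tablet, fasted or fed, in single and multiple-dose placebo-controlled studies. AEs were logged from first dose to discharge and at a follow-up call, then coded with MedDRA v18.1. QTc and safety laboratory tests were monitored against withdrawal criteria. Summaries are given as cases or cases (%).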

[5] = Safety and tolerability, capsule and tablet multiple ascending dose study; type: in vivo, human
Summary of the method: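 Double-blind study; 12 per cohort randomized 3:1 to ALZ-801 or placebo. Cohort A fasted capsule: 171 mg once on day 1, twice daily days 2–7, then 256.5 mg days 8–14. Cohort D tablet 265 mg, ages 60–75, fed 30 min pre-dose: once day 1, twice daily days 2–6, once day 7. AEs recorded until follow-up call and coded by MedDRA v18.1.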

[6] = Single-dose ALZ-801 immediate-release tablet PK and food effect study; type: in vivo, human; conditions: plasma; for Cmax: C max
[7] = cited from earlier work; for ADAS-cog difference compared with placebo: oral tramiprosate
[8] = Bridging clinical dose analysis and projection of brain drug exposure; design: species or system human; conditions: for projected plasma tramiprosate AUC12: oral ALZ-801 265 mg twice daily, steady state
Summary of the method: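 Projected from human plasma tramiprosate AUC after oral tablet: linear regression of steady-state dose vs AUC for 205 and 342 mg fed, with accumulation factor from Study 2 day 7/day 1 and modelled Study 3 data. Benchmark was the plasma AUC12 of the earlier 150 mg twice-daily tramiprosate trial. Brain exposure scaled by rodent brain/plasma ratio (14C-tramiprosate, single and steady-state).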

[9] = molecular target: T1, OAT3 (Homo sapiens, UniProt Q8TCC7); test: Effect on renal transporters; type: in vitro ADME; conditions: concentrations up to 100 mM; data on file
T1 sequence (Q8TCC7 1-542): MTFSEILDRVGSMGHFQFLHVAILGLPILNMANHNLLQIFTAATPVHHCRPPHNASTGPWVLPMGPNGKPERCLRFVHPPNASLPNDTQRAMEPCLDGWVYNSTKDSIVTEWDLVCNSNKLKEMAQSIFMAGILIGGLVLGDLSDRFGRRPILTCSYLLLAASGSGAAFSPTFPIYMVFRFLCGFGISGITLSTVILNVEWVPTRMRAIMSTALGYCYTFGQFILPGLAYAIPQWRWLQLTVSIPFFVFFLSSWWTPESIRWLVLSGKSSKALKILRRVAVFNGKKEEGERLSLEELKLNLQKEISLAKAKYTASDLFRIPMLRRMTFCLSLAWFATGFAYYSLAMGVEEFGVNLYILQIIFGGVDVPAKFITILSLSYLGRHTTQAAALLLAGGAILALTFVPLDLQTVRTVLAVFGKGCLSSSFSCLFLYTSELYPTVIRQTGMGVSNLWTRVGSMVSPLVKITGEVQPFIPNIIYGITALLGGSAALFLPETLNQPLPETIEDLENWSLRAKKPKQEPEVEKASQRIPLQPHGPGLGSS

[10] = tested on: Aβ oligomers; conditions: 1000-fold excess of tramiprosate, IMS-MS; cited from earlier work
[11] = 265 mg, AUC12, plasma, Day 1, fed, ALZ-801 tablet 265 mg (Cohort D), mean ± SD
[12] = 265 mg, AUC12, plasma, Day 7, fed, ALZ-801 tablet 265 mg twice daily (Cohort D), mean ± SD
[13] = 265 mg, AUC24, plasma, Day 1, fed, ALZ-801 tablet 265 mg (Cohort D), mean ± SD
[14] = 265 mg, AUC24, plasma, Day 7, fed, ALZ-801 tablet 265 mg twice daily (Cohort D), mean ± SD
[15] = 265 mg, Day 1, fed, ALZ-801 tablet 265 mg (Cohort D), mean ± SD
[16] = 265 mg, T max, Day 1, fed, ALZ-801 tablet 265 mg (Cohort D), mean ± SD
[17] = 265 mg, T max, Day 7, fed, ALZ-801 tablet 265 mg twice daily (Cohort D), mean ± SD
[18] = 265 mg, Day 7, fed, ALZ-801 tablet 265 mg twice daily (Cohort D), mean ± SD
[19] = 256.5 mg ALZ-801 capsules, day 1
[20] = repeated 256.5 mg ALZ-801 capsules, day 7
[21] = Part 1: Cohort A, 171 and 256.5 mg capsule, fasted
[22] = Part 1: Cohort B, 256.5 and 340 mg capsule, fasted
[23] = Part 1: Cohort C, 256.5 and 340 mg capsule, fed
[24] = Part 2: Cohort D, 265 mg tablet, fed
[25] = Week 1, Cohort A 171 mg bid, capsule, fasted
[26] = Week 1, Cohort B 256.5 mg bid, capsule, fasted
[27] = Week 1, Cohort C 256.5 mg bid, capsule, fed
[28] = Week 1, Cohort D 265 mg bid, tablet, fed
[29] = Week 2, Cohort A 256.5 mg qd, capsule, fasted
[30] = Week 2, Cohort B 340 mg qd, capsule, fasted
[31] = Week 2, Cohort C 340 mg bid, capsule, fed
[32] = day 7 vs day 1, 171 and 256.5 mg capsules, fasted
[33] = 205 mg ALZ-801 tablets fed (Regimen C) vs fasted

SMILES: CC(C)[C@H](N)C(=O)NCCCS(=O)(=O)O [ALZ-801, 3-(L-valyl) amino-1-propanesulfonic acid]
- Mean Ae ([1]; Day 1, ALZ-801 tablet 265 mg): 22.5 mg
- Mean Ae ([1]; Day 7, ALZ-801 tablet 265 mg): 24.1 mg
- CL renal ([1]; Day 1, ALZ-801 tablet 265 mg): 36.4 ± 10.7 mL/min
- CL renal ([1]; Day 7, ALZ-801 tablet 265 mg): 35.9 ± 19.9 mL/min
- pKa [2]: 7.69
- solubility ([2]; water): > 200 mg/mL
- Tmax ([3]; 256.5 mg, T max, ALZ-801 capsule 171 and 256.5 mg, day 1, fasted): 0.5 h
- Tmax ([3]; 256.5 mg, Tmax, Cohort C, capsule, fed, 256.5 mg QD, Day 1, median (range)): ~1 h
- half-life ([3]; 256.5 mg, ALZ-801 capsule 171 and 256.5 mg, day 1, fasted): ~1 h
- AUC [3, 11]: 10300 ng·h/mL
- AUC [3, 12]: 11200 ng·h/mL
- AUC [3, 13]: 10300 ng·h/mL
- AUC [3, 14]: 11200 ng·h/mL
- Cmax [3, 15]: 4960 ± 2650 ng/mL
- Tmax [3, 16]: 2.45 ± 0.848 h
- Tmax [3, 17]: 2.11 ± 0.553 h
- half-life [3, 15]: 1.05 ± 0.16 h
- half-life [3, 18]: 1.11 ± 0.263 h
- Tmax ([3]; 340 mg, T max, day 14, dosing in the fasted state): ~0.5 h
- half-life ([3]; irrespective of dosing regimen and day): ~1 h
- lower C max in fed than fasted state [3, 19]: 25%
- lower C max for 265 mg tablet than 256.5 mg capsule ([3]; day 1): 22%
- lower C max in fed than fasted state [3, 20]: 30%
- tolerability ([4]; oral, capsule or tablet, healthy volunteers): well tolerated
- dose-limiting toxicity or maximum tolerated dose ([4]; over 2 weeks of dosing at doses up to 342 mg twice daily): no dose-limiting toxicity or maximum tolerated dose (MTD) was observed; also recorded: no dose-limiting toxicity was observed
- incidence of TEAEs ([5]; 265 mg twice daily, fed state): equivalent to placebo
- total number of TEAEs ([5]; ALZ-801 dosing in the fasting state): 65
- No. of deaths (all causes) [5, 21]: 0
- No. of deaths resulting from AEs [5, 21]: 0
- Subjects affected by SAE/exposed [5, 21]: 0/9
- No. of deaths (all causes) [5, 22]: 0
- No. of deaths resulting from AEs [5, 22]: 0
- Subjects affected by SAE/exposed [5, 22]: 0/9
- No. of deaths (all causes) [5, 23]: 0
- No. of deaths resulting from AEs [5, 23]: 0
- Subjects affected by SAE/exposed [5, 23]: 0/9
- No. of deaths (all causes) [5, 24]: 0
- No. of deaths resulting from AEs [5, 24]: 0
- Subjects affected by SAE/exposed [5, 24]: 0/9
- TEAEs: Nausea [5, 25]: 3 (33.3) cases (%)
- TEAEs: Vomiting [5, 25]: 0 cases (%)
- TEAEs: Nausea [5, 26]: 4 (44.4) cases (%)
- TEAEs: Vomiting [5, 26]: 2 (22.2) cases (%)
- TEAEs: Nausea [5, 27]: 5 (55.6) cases (%)
- TEAEs: Vomiting [5, 27]: 2 (22.2) cases (%)
- TEAEs: Nausea [5, 28]: 3 (33.3) cases (%)
- TEAEs: Vomiting [5, 28]: 1 (11.1) cases (%)
- TEAEs: Nausea [5, 29]: 3 (33.3) cases (%)
- TEAEs: Vomiting [5, 29]: 0 cases (%)
- TEAEs: Nausea [5, 30]: 0 cases (%)
- TEAEs: Vomiting [5, 30]: 2 (22.2) cases (%)
- TEAEs: Nausea [5, 31]: 0 cases (%)
- TEAEs: Vomiting [5, 31]: 0 cases (%)
- tolerability ([5]; doses of up to 340 mg twice daily): well tolerated
- half-life ([6]; human, oral): < 1 h
- Tmax ([6]; human, oral, 171 mg): 1 h
- Tmax ([6]; human, oral, 205 mg): 0.5 h

- CL renal ([1]; Day 1, ALZ-801 tablet 265 mg): 201 ± 48.2 mL/min
- CL renal ([1]; Day 7, ALZ-801 tablet 265 mg): 194 ± 85.1 mL/min
- projected plasma tramiprosate AUC12 ([8]; fasted): approximately 4844 ng/mL h
- projected plasma tramiprosate AUC12 ([8]; fasted and fed combined): ~4502 ng·h/mL
- projected plasma tramiprosate AUC12 ([8]; fed): ~4360 ng·h/mL
- Projected brain average concentration (C ss,av) ([8]; projected steady state, ALZ-801 tablet 265 mg twice daily, humans, 14C method): approximately 550 nM
- brain:plasma ratio (brain penetration), steady state ([8]; rodent, 14C method, projected after steady-state dosing): ~ 40%
- AUC [3, 11]: 3300 ± 608 ng·h/mL
- AUC [3, 12]: 4100 ± 687 ng·h/mL
- AUC [3, 13]: 3650 ± 670 ng·h/mL
- AUC [3, 14]: 5020 ± 859 ng·h/mL
- Cmax [3, 15]: 759 ± 163 ng/mL
- Cmax [3, 18]: 865 ± 172 ng/mL
- Tmax [3, 16]: 3.56 ± 0.88 h
- Tmax [3, 17]: 2.9 ± 0.603 h
- half-life [3, 15]: 8.94 ± 1.35 h
- half-life [3, 18]: 36.1 ± 4.15 h
- lower C max in fed than fasted state [3, 19]: approximately 13%
- accumulation ratio AUC12 [3, 32]: 1.3
- accumulation ratio C max [3, 32]: 1.2
- lower C max for 265 mg tablet than 256.5 mg capsule ([3]; day 1): approximately 12%
- lower C max for 265 mg tablets than 256.5 mg capsules ([3]; fed, day 7): 11%
- lower C max in fed than fasted state [3, 20]: ~18%
- effect on renal transporter [9]: no effect
- half-life ([6]; human, oral, 171 mg): 12.9 h
- Tmax ([6]; human, oral, 205 mg): 1.5 h
- half-life ([6]; human, oral, 205 mg): 16.5 h
- AUC(0-t) ([6]; human, oral, 205 mg, AUCt, 205 mg ALZ-801 tablets, fed (Regimen C)): 2990 ng·h/mL
- Cmax ([6]; human, oral, 205 mg, 205 mg ALZ-801 tablets, fed (Regimen C)): 638 ng/mL
- Cmax ([6]; human, oral, 342 mg, 342 mg ALZ-801 tablets, fed (Regimen D)): 978 ng/mL
- delay of T max with food [6, 33]: approximately 30 min
- reduced C max with food [6, 33]: 17%
- fold increase in C max for 1.7-fold increase in dose ([6]; 342 mg (Regimen D) vs 205 mg ALZ-801 tablets, fed): 1.5 fold
- interindividual variability for exposure ([6]; ALZ-801 tablet, fed and fasted states): 20–35%
SMILES: NCCCS(=O)(=O)O [tramiprosate, 3-amino-1-propanesulfonic acid]
- Mean Ae ([1]; Day 1, ALZ-801 tablet 265 mg): 44.0 mg
- Mean Ae ([1]; Day 7, ALZ-801 tablet 265 mg): 58.4 mg
- ADAS-cog difference compared with placebo ([7]; APOE4 carriers): 2 point
- ADAS-cog difference compared with placebo ([7]; APOE4 homozygous (APOE4/4) patients): 4 point
- CSF drug levels ([7]; oral tramiprosate 150 mg twice daily for 78 weeks): 60 nM
- mean plasma exposure AUC12 ([7]; tramiprosate 150 mg twice daily, 78 weeks, phase III): 4429 ng·h/mL
- formation of Aβ oligomers [10]: completely abrogated
